# According to ChEMBL document CHEMBL3102784, “Salicylanilide diethyl phosphates: synthesis, antimicrobial activity and cytotoxicity” (Bioorg Med Chem, 2014):
# Calls of active or inactive are those of the source. The calls are words filed in the database; no cut-off is given here.
# Columns and labels:
# [1] = system: Lichtheimia corymbifera; experiment: Antifungal activity against Absidia corymbifera 272 after 48 hrs by broth microdilution method; format: functional; details: Lichtheimia corymbifera, 272, 48 h
# Outline: (§1)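 Broth microdilution in RPMI 1640 with glutamine, fluconazole as reference. For yeasts, MIC is ≥80% growth reduction (IC80) versus control. For filamentous fungi, the value is expressed as IC50. Readings at 24 and 48 h.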
# [2] = system: Mycobacterium kansasii; experiment: Antimycobacterial activity against Mycobacterium kansasii 6509/96 after 14 days; format: functional; details: 6509/96, 336 h
# Outline: (§2)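 Micromethod MIC in Šula's semisynthetic medium at 37 °C. Compounds added in DMSO at 1000 down to 0.032 µmol/L. Isoniazid standard in sterile water at 0.5–250 µmol/L. Inocula: H37Rv 10^3, M. avium 10^5, M. kansasii 10^4. Read at 14 and 21 d, plus 7 d for M. kansasii.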
# [3] = system: Klebsiella pneumoniae; experiment: Antibacterial activity against ESBL-positive Klebsiella pneumoniae J 14368/08 at 500 micromol/L after 24 to 48 hrs by broth microdilution method; format: functional, organism-based
# Outline: (§3)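 Broth microdilution in Mueller–Hinton broth, compounds dissolved in DMSO, tested over a dilution series from 500 downward. MIC taken as ≥95% growth reduction (IC95) versus drug-free control. Benzylpenicillin comparator. Readings at 24 and 48 h.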
# [4] = system: Staphylococcus epidermidis; experiment: Antibacterial activity against Staphylococcus epidermidis H 6966/08 after 48 hrs by broth microdilution method; format: functional; details: H 6966/08, 48 h; outline: as §3
# [5] = system: Trichophyton mentagrophytes; experiment: Antifungal activity against Trichophyton mentagrophytes 445 after 72 hrs by broth microdilution method; format: functional; details: Trichophyton mentagrophytes, 445, 72 h
# Outline: (§4)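 Filamentous dermatophyte tested by broth microdilution in RPMI 1640 with glutamine, fluconazole as reference. Value expressed as IC50 relative to growth control. Read at 72 and 120 h.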
# [6] = system: Staphylococcus aureus; experiment: Antibacterial activity against Staphylococcus aureus CCM 4516/08 after 24 hrs by broth microdilution method; format: functional; details: CCM 4516/08, 24 h; outline: as §3
# [7] = system: Candida tropicalis; experiment: Antifungal activity against Candida tropicalis 156 at 500 micromol/L after 24 to 48 hrs by broth microdilution method; format: functional, organism-based; outline: as §1
# [8] = system: Nakaseomyces glabratus; experiment: Antifungal activity against Candida glabrata 20/I at 500 micromol/L after 24 to 48 hrs by broth microdilution method; format: functional, organism-based; outline: as §1
# [9] = system: Staphylococcus aureus; experiment: Antibacterial activity against Staphylococcus aureus CCM 4516/08 after 48 hrs by broth microdilution method; format: functional; details: CCM 4516/08, 48 h; outline: as §3
# [10] = system: Pichia kudriavzevii; experiment: Antifungal activity against Candida krusei E28 after 48 hrs by broth microdilution method; format: functional; details: E28, 48 h; outline: as §1
# [11] = system: Aspergillus fumigatus; experiment: Antifungal activity against Aspergillus fumigatus 231 after 48 hrs by broth microdilution method; format: functional; details: Aspergillus fumigatus, 231, 48 h; outline: as §1
# [12] = system: Aspergillus fumigatus; experiment: Antifungal activity against Aspergillus fumigatus 231 after 24 hrs by broth microdilution method; format: functional; details: Aspergillus fumigatus, 231, 24 h; outline: as §1
# [13] = system: Pichia kudriavzevii; experiment: Antifungal activity against Candida krusei E28 after 24 hrs by broth microdilution method; format: functional; details: E28, 24 h; outline: as §1
# [14] = system: Klebsiella pneumoniae; experiment: Antibacterial activity against Klebsiella pneumoniae D 11750/08 at 500 micromol/L after 24 to 48 hrs by broth microdilution method; format: functional, organism-based; outline: as §3
# [15] = system: Mycobacterium kansasii; experiment: Antimycobacterial activity against Mycobacterium kansasii My 235/80 after 21 days; format: functional; details: My 235/80, 504 h; outline: as §2
# [16] = system: Lichtheimia corymbifera; experiment: Antifungal activity against Absidia corymbifera 272 after 24 hrs by broth microdilution method; format: functional; details: Lichtheimia corymbifera, 272, 24 h; outline: as §1
# [17] = system: HepG2; experiment: Cytotoxicity against human HepG2 cells after 24 hrs by CellTiter assay; format: cell-based; details: HepG2, 24 h
# Outline: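 HepG2 cells (passage 27–33) in MEM with 10% FBS, L-glutamine and NEAA, seeded at 1×10^4 per well. Treated next day with compounds at 0.1–100 µM (or 0.1–25 µmol/L), triplicates, <1% DMSO, for 24 h at 37 °C, 5% CO2. MTS reagent added for 2 h, absorbance read at 490 nm. IC50 taken against untreated (100%) and 10% DMSO (0%) controls.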
# [18] = system: Candida albicans; experiment: Antifungal activity against Candida albicans ATCC 44859 after 24 hrs by broth microdilution method; format: functional; details: ATCC 44859, 24 h; outline: as §1
# [19] = system: Pseudomonas aeruginosa; experiment: Antibacterial activity against Pseudomonas aeruginosa CCM 1961 at 500 micromol/L after 24 to 48 hrs by broth microdilution method; format: functional, organism-based; outline: as §3
# [20] = system: Mycobacterium kansasii; experiment: Antimycobacterial activity against Mycobacterium kansasii 6509/96 after 7 days; format: functional; details: 6509/96, 168 h; outline: as §2
# [21] = system: Mycobacterium avium; experiment: Antimycobacterial activity against isoniazid, rifampicin, ethambutol and ofloxacin-resistant Mycobacterium avium My 330/88 after 21 days; format: functional; details: My 330/88, 504 h; outline: as §2
# [22] = system: Mycobacterium avium; experiment: Antimycobacterial activity against isoniazid, rifampicin, ethambutol and ofloxacin-resistant Mycobacterium avium My 330/88 after 14 days; format: functional; details: My 330/88, 336 h; outline: as §2
# [23] = system: Escherichia coli; experiment: Antibacterial activity against Escherichia coli CCM 4517 at 500 micromol/L after 24 to 48 hrs by broth microdilution method; format: functional, organism-based; outline: as §3
# [24] = system: Enterococcus sp.; experiment: Antibacterial activity against Enterococcus sp. J 14365/08 at 500 micromol/L after 24 to 48 hrs by broth microdilution method; format: functional, organism-based; outline: as §3
# [25] = system: Staphylococcus aureus; experiment: Antibacterial activity against methicillin-resistant Staphylococcus aureus H 5996/08 after 48 hrs by broth microdilution method; format: functional; details: H 5996/08, 48 h; outline: as §3
# [26] = system: Candida albicans; experiment: Antifungal activity against Candida albicans ATCC 44859 after 48 hrs by broth microdilution method; format: functional; details: ATCC 44859, 48 h; outline: as §1
# [27] = system: Staphylococcus aureus; experiment: Antibacterial activity against methicillin-resistant Staphylococcus aureus H 5996/08 after 24 hrs by broth microdilution method; format: functional; details: H 5996/08, 24 h; outline: as §3
# [28] = system: Trichosporon asahii; experiment: Antifungal activity against Trichosporon asahii 1188 after 24 hrs by broth microdilution method; format: functional; details: Trichosporon asahii, 1188, 24 h; outline: as §1
# [29] = system: Mycobacterium tuberculosis; experiment: Antimycobacterial activity against Mycobacterium tuberculosis H37Rv My 331/88 after 21 days; format: functional; details: H37Rv My 331/88, 504 h; outline: as §2
# [30] = system: Mycobacterium kansasii; experiment: Antimycobacterial activity against Mycobacterium kansasii 6509/96 after 21 days; format: functional; details: 6509/96, 504 h; outline: as §2
# [31] = system: Mycobacterium kansasii; experiment: Antimycobacterial activity against Mycobacterium kansasii My 235/80 after 14 days; format: functional; details: My 235/80, 336 h; outline: as §2
# [32] = system: Mycobacterium kansasii; experiment: Antimycobacterial activity against Mycobacterium kansasii My 235/80 after 7 days; format: functional; details: My 235/80, 168 h; outline: as §2
# [33] = system: Trichosporon asahii; experiment: Antifungal activity against Trichosporon asahii 1188 after 48 hrs by broth microdilution method; format: functional; details: Trichosporon asahii, 1188, 48 h; outline: as §1
# [34] = system: Staphylococcus epidermidis; experiment: Antibacterial activity against Staphylococcus epidermidis H 6966/08 after 24 hrs by broth microdilution method; format: functional; details: H 6966/08, 24 h; outline: as §3
# [35] = system: Trichophyton mentagrophytes; experiment: Antifungal activity against Trichophyton mentagrophytes 445 after 120 hrs by broth microdilution method; format: functional; details: Trichophyton mentagrophytes, 445, 120 h; outline: as §4
# [36] = system: Mycobacterium tuberculosis; experiment: Antimycobacterial activity against Mycobacterium tuberculosis H37Rv My 331/88 after 14 days; format: functional; details: H37Rv My 331/88, 336 h; outline: as §2
smiles,measurement,setting,value
CCOP(=O)(OCC)Oc1ccc(Cl)cc1C(=O)Nc1ccc(C(F)(F)F)cc1,MIC50,[1],> 250 µM
same,MIC,[2],2 µM
same,Activity,[3],inactive
same,MIC95,[4],31.2 µM
same,MIC50,[5],31.2 µM
same,MIC95,[6],31.2 µM
same,Activity,[7],inactive
same,Activity,[8],inactive
same,MIC95,[9],31.2 µM
same,MIC80,[10],> 250 µM
same,MIC50,[11],> 250 µM
same,MIC50,[12],> 250 µM
same,MIC80,[13],125 µM
same,Activity,[14],inactive
same,MIC,[15],2 µM
same,MIC50,[16],> 250 µM
same,IC50,[17],2.33 µM
same,MIC80,[18],125 µM
same,Activity,[19],inactive
same,MIC,[20],2 µM
same,MIC,[21],4 µM
same,MIC,[22],4 µM
same,Activity,[23],inactive
same,Activity,[24],inactive
same,MIC95,[25],62.5 µM
same,MIC80,[26],> 250 µM
same,MIC95,[27],62.5 µM
same,MIC80,[28],125 µM
same,MIC,[29],1 µM
same,MIC,[30],2 µM
same,MIC,[31],2 µM
same,MIC,[32],1 µM
same,MIC80,[33],250 µM
same,MIC95,[34],31.2 µM
same,MIC50,[35],31.2 µM
same,MIC,[36],1 µM
CCOP(=O)(OCC)Oc1ccc(Br)cc1C(=O)Nc1ccc(Br)cc1,MIC50,[1],125 µM
same,MIC,[2],4 µM
same,Activity,[3],inactive
same,MIC95,[4],1.95 µM
same,MIC50,[5],3.9 µM
same,MIC95,[6],7.81 µM
same,Activity,[7],inactive
same,Activity,[8],inactive
same,MIC95,[9],7.81 µM
same,MIC80,[10],125 µM
same,MIC50,[11],500 µM
same,MIC50,[12],500 µM
same,MIC80,[13],125 µM
same,Activity,[14],inactive
same,MIC,[15],4 µM
same,MIC50,[16],125 µM
same,IC50,[17],5.6 µM
same,MIC80,[18],> 500 µM
same,Activity,[19],inactive
same,MIC,[20],4 µM
same,MIC,[21],8 µM
same,MIC,[22],8 µM
same,Activity,[23],inactive
same,Activity,[24],inactive
same,MIC95,[25],3.9 µM
same,MIC80,[26],> 500 µM
same,MIC95,[27],3.9 µM
same,MIC80,[28],62.5 µM
same,MIC,[29],2 µM
same,MIC,[30],4 µM
same,MIC,[31],4 µM
same,MIC,[32],2 µM
same,MIC80,[33],62.5 µM
same,MIC95,[34],1.95 µM
same,MIC50,[35],3.9 µM
same,MIC,[36],2 µM
Nc1ccc(C(=O)O)c(O)c1 [AMINOSALICYLIC ACID],MIC,[2],125 µM
same,MIC,[15],> 1000 µM
same,MIC,[20],32 µM
same,MIC,[21],125 µM
same,MIC,[22],32 µM
same,MIC,[29],62.5 µM
same,MIC,[30],500 µM
same,MIC,[31],1000 µM
same,MIC,[32],125 µM
same,MIC,[36],62.5 µM
CC1(C)S[C@@H]2[C@H](NC(=O)Cc3ccccc3)C(=O)N2[C@H]1C(=O)O [PENICILLIN G],MIC95,[4],250 µM
same,MIC95,[6],0.98 µM
same,MIC95,[9],0.98 µM
same,MIC95,[25],125 µM
same,MIC95,[27],62.5 µM
same,MIC95,[34],250 µM
OC(Cn1cncn1)(Cn1cncn1)c1ccc(F)cc1F [FLUCONAZOLE],MIC50,[1],> 50 µM
same,MIC50,[5],17 µM
same,MIC80,[10],> 50 µM
same,MIC50,[11],> 50 µM
same,MIC50,[12],> 50 µM
same,MIC80,[13],> 50 µM
same,MIC50,[16],> 50 µM
same,MIC80,[18],1 µM
same,MIC80,[26],2 µM
same,MIC80,[28],4 µM
same,MIC80,[33],9 µM
same,MIC50,[35],26 µM
